# Hits are enriched below; roughly 4.6% of the tested compounds scored in any of these assays.
# Arbovirus inh – blocks arbovirus infection; inhibition, % at 10 µM; arbovirus infection cell-based antiviral screen; actives 0.37% (n = 200,000); in the data active means inhibition above about 30%
# WT yeast gro inh – growth inhibition of WT yeast, mitochondrial fusion screen. mitochondrial fusion phenotypic screen, WT strain. inhibition, % at 10 µM. actives 2.1% (n = 190,000). AID 1362; in the data active means inhibition above about 58%; tested in S. cerevisiae
# NCF1 inh – blocks human p47phox regulatory protein of NADPH oxidases | actives 0.53% (n = 220,000) | p47phox/p22phox peptide binding, fluorescence polarization, 2 h | inhibition, % at 24.7 µM | AID 1274 | P14598;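 active means inhibition above about 30%, limit read from the data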
# Target sequence (P14598 whole entry, looked up): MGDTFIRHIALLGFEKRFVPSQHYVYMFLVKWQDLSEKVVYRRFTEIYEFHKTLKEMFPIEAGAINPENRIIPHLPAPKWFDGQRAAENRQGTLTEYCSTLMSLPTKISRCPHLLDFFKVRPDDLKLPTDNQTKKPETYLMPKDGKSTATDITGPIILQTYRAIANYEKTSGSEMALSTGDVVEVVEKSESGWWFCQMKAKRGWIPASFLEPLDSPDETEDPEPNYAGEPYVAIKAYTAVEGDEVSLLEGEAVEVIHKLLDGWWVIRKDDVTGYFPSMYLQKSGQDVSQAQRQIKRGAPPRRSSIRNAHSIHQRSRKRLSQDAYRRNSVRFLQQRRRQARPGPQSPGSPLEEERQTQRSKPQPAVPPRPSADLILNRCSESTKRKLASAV
# RAM network inh – blocks the yeast RAM network. actives 1.8% (n = 190,000). S. cerevisiae dse1pr::URA3 reporter, 5-FOA growth OD615, 2 d; analog-sensitive cbk1-as2 kinase mutant strain. inhibition, % at 50 µM;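 active means inhibition above a set limit, 3 SD over mean compound inhibition, cut at about 8.4% in these data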;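 further: inhibition rescues growth on 5-FOA so higher OD means more RAM inhibition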
# Hck-Nef inh – blocks Nef-activated human Hck kinase. Recombinant Hck-YEEI plus Nef, Z-Lyte FRET kinase assay. inhibition, % at 20 µM. actives 0.68% (n = 220,000). AID 463187;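 active means Hck-Nef kinase inhibition above about 50%, limit read from the data; inactive means inhibition below that limit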
# Calb biofilm kill – mixtures killing C. albicans biofilm; C. albicans biofilm persisters + clotrimazole, fluorescence viability; primary screen in compound mixtures of four per well; inhibition, % at 7.6 µM; actives 0.02% (n = 120,000); AID 1242;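 active means inhibition above 30.3% in the primary screen of four-compound pools, then above 30% when the compound was retested; inconclusive means passed the primary limit but could not be retested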;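 further: compounds exposed to preformed 24 h biofilms for 48 h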
#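 Test system: C. albicans biofilms. Buffer or medium: RPMI/MOPS medium, pH 7.0. Timing: 48 h compound exposure at 37 °C. Technique: Alamar Blue fluorescence. Evaluation: percent inhibition of biofilm viability.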
# Hits are given with their value; 0 = inactive; ? = inconclusive; - = not tested or not shown.
SMILES,Arbovirus inh,WT yeast gro inh,NCF1 inh,RAM network inh,Hck-Nef inh,Calb biofilm kill
CC(=O)Nc1cccc(NC(=O)CSc2nnnn2Cc2ccccc2)c1,0,74.9,0,0,0,-
CC(C)C(=O)Nc1ccc(C(=O)NNC(=O)CCCOc2ccc(Cl)cc2Cl)cc1,0,79,0,0,0,-
COc1ccc(-c2c(C(F)(F)F)oc3cc(OCC(=O)Nc4ccccc4C(F)(F)F)ccc3c2=O)cc1OC,0,0,31,0,0,0
CC12CCC(C(=O)N3CCN(Cc4ccccc4)CC3)(OC1=O)C2(C)C (stereo not given),0,0,31.8,0,0,-
Cc1ccc(N2C(=O)C(NC(=O)c3ccccc3)(C(F)(F)F)C3=C2CC(C)(C)CC3=O)cc1 (stereo not given),0,0,0,0,0,0
Nc1c(C2=NCCO2)nnn1Cc1ccccc1,0,0,44,0,0,-
CCN1CCN(Cc2ccc(NC(=O)c3cc(NC(=O)c4cc(-c5ccc(OC)cc5)n[nH]4)cc(OC)c3)cc2C(F)(F)F)CC1,-,-,38.2,-,0,0
Cc1cccc(NC(=S)NC(C)(C)CC(C)(C)C)c1,0,68,0,0,0,0
Cc1ccc(N2CN(CCc3ccccc3)CNC2=S)cc1,-,-,0,-,0,0
COc1cc2ccccc2cc1C(=O)NC(=S)Nc1cc(C(=O)O)ccc1C,42,0,0,0,0,0
Cc1ccccc1NC(=O)CSc1nc(COc2ccccc2)nc2ccccc12,0,0,0,9.7,0,-
COC(=O)C1C(=O)C(C(=O)/C=C/c2ccccc2)C(=O)CC1(C)C (stereo not given),0,0,0,0,0,0
Cn1c(N)c(C(=O)Nc2ccc(-c3ccccc3)cc2)sc1=S,-,-,0,-,0,0
Clc1ccc(OCCn2c(-c3ccco3)nc3ccccc32)cc1,0,83,0,0,0,-
CN(C(=O)Nc1ccccc1)n1cnc2ccccc2c1=O,-,-,0,-,0,0
NCCOc1ccc(C23CC4CC(CC(C4)C2)C3)cc1,0,97,0,0,0,0
COCCNc1cc(C)nc2c3c(C)cc(C)nc3nn12,0,0,0,0,57.1,-
CCn1nnnc1SCC(=O)Nc1cccc(NC(C)=O)c1,0,0,0,0,0,-
Cc1cc(O)c(/C=N/OCc2ccc(Cl)cc2Cl)c(=O)o1,0,0,0,0,0,0
COc1ccc(CCNC(=O)C2CCN(S(=O)(=O)c3cccs3)CC2)cc1OC,0,0,0,0,0,0
CCOC(=O)c1cc(NC(=O)c2ccccc2)c(=O)oc1-c1ccccc1,0,0,0,9.5,0,-
COc1ccc2c(c1)CCc1c(C(=O)N3CC4(C)CC3CC(C)(C)C4)noc1-2 (stereo not given),0,73.2,0,0,0,-
O=C(Oc1ccc2cc(Br)ccc2c1)N1CCCCCC1,0,68,0,0,0,0
CC(C)CN(C(=O)c1nn(C)c(=O)c2ccccc12)c1nc2ccccc2s1,0,67,0,0,0,-
O=C1c2ccccc2C(=O)N1CCCCN(C(=O)c1cc2ccccc2oc1=O)c1ccc(F)cc1F,0,0,0,0,0,0
SMILES,Arbovirus inh,WT yeast gro inh,NCF1 inh,RAM network inh,Hck-Nef inh,Calb biofilm kill
OC(CNCC1CCCO1)Cn1c2ccc(Cl)cc2c2cc(Cl)ccc21 (stereo not given),0,0,0,0,0,-
O=c1/c(=C\c2ccc(F)cc2)sc2n1CCCN=2,0,0,0,0,0,0
COC(=O)C(OC(=O)c1ccc(OC)cc1)C(=O)OC,0,0,0,0,0,0
COc1ccc(N(C(C)C(=O)N/N=C(\C)C(C)(C)C)S(C)(=O)=O)cc1 (stereo not given),0,0,0,0,0,0
CN(C)c1ccc(/C=C2/C=C(c3ccc4c(c3)CCCC4)OC2=O)cc1,-,-,45.2,-,0,0
CCCCOCCCNC(=O)Cc1ccccc1OC,0,0,0,0,0,-
O=C(COC(=O)c1cc2ccccc2oc1=O)Nc1ccc(F)cc1F,-,-,0,-,0,0
COc1cc(/C=C2\SC(=S)N(Nc3ccccc3)C2=O)ccc1O,0,86.2,0,0,0,0
CCn1c(Cn2nnc(-c3ccccc3)n2)nnc1SCC(=O)N1CCOCC1,0,0,0,0,0,-
Cc1c(C(=O)Nc2ccc(F)cc2)cn2c(nc3ccccc32)c1C#N,-,-,0,-,0,0
CN(C)CCCN(C(=O)COc1ccccc1)c1nc2ccc(F)cc2s1,0,0,0,0,0,0
CCOC(=O)NC(CC(=O)O)c1ccc(OC)c(OC)c1 (stereo not given),0,0,68.0,0,0,-
COc1ccc(C(=O)Nc2ccccc2C(=O)O)cc1NC(=O)C(c1ccccc1)c1ccccc1,-,-,0,-,0,0
Cc1c(NC(=O)COC(=O)c2ccc(F)c(S(=O)(=O)N3CCOCC3)c2)c(=O)n(-c2ccccc2)n1C,0,0,0,0,0,0
Cc1cc(OCC#N)nc(N)n1,0,0,0,0,0,0
COc1cccc(-c2cc(C(=O)Nn3cnnc3)c3ccccc3n2)c1,38,0,0,0,0,-
Cc1ccc(-c2cc(-c3n[nH]c(=S)n3C)c3ccccc3n2)cc1,0,69.9,0,0,0,0
CCOc1cccc(-c2cc(-c3n[nH]c(=S)n3CC)c3ccccc3n2)c1,0,66.9,0,0,0,-
CSc1cccc(NC(=O)CCCOc2ccc(Cl)cc2Cl)c1,0,0,0,11,0,0
O=S(=O)(c1ccc(C2CCCCC2)cc1)N1CCCC1,0,0,0,0,0,-
COc1ccc(-n2c(SCc3cn4c(C)cccc4n3)nc3ccccc3c2=O)cc1OC,0,0,0,0,0,0
O=C1c2cccc(OCC(=O)N3CCCc4ccccc43)c2CCN1Cc1ccc(F)cc1,0,65,0,0,0,0
OCCNc1nc(-c2ccccc2)c2cc(Cl)ccc2n1,0,0,0,0,0,0
O=C(Cn1ccc2ccccc2c1=O)NCCC(=O)N1CCN(c2cccc(Cl)c2)CC1,0,0,0,9.7,0,-
Cc1ccc(OCCOCCOc2cccc3cccnc23)c(Br)c1,0,0,0,0,0,0
COc1cc(OC)cc(C(=O)NNC(=O)NC2CCCCC2)c1,0,0,0,0,0,0
COc1ccc(C)cc1NC(=O)C(OC(=O)C1CC1)c1ccccc1 (stereo not given),0,0,0,0,0,0
CCc1ccc(C2=NN(CCC(=O)NC(C)CCc3ccccc3)C(=O)CC2)cc1 (stereo not given),0,0,0,0,0,0
c1ccc(-c2nc3ccccc3c3nncn23)cc1,0,0,34.7,0,0,-
